Measured values: ChEMBL document CHEMBL3779766, “Synthesis and biological evaluation of quinoline analogues of flavones as potential anticancer agents and tubulin polymerization inhibitors” (Eur J Med Chem, 2016)
Calls of active or inactive are those of the source. The calls are words filed in the database; no cut-off is given here.

Experiments:
A2780 [1] = assay: Antiproliferative activity against human A2780 cells assessed as cell viability after 48 hrs by MTT assay; type: functional, cell-based; settings: A2780, 48 h
Method in brief: (§1)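 Cancer cells were seeded at 5×10³ per well in RPMI complete medium. The next day the medium was replaced with a range of test concentrations, with a no-drug RPMI control. Plates ran 48 h at 37 °C, then MTT (4 mg/mL solution) was added for 3 h. Formazan was dissolved in DMSO and absorbance read at 540 nm. Triplicate determinations.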

[2] = Antiproliferative activity against human MCF7/MX cells assessed as cell viability after 48 hrs by MTT assay; type: functional, cell-based; method in brief: as §1
MCF7 [3] = assay: Antiproliferative activity against human MCF7 cells assessed as cell viability after 48 hrs by MTT assay; type: functional, cell-based; settings: MCF7, 48 h; method in brief: as §1
Tubulin (Sus scrofa) [4] = target: T1, Tubulin (Sus scrofa) (UniProt P02554+P02550); assay: Inhibition of porcine brain tubulin polymerization at 100 uM measured for 1 hr by fluorescence assay
T1 sequence (P02550 whole entry, looked up): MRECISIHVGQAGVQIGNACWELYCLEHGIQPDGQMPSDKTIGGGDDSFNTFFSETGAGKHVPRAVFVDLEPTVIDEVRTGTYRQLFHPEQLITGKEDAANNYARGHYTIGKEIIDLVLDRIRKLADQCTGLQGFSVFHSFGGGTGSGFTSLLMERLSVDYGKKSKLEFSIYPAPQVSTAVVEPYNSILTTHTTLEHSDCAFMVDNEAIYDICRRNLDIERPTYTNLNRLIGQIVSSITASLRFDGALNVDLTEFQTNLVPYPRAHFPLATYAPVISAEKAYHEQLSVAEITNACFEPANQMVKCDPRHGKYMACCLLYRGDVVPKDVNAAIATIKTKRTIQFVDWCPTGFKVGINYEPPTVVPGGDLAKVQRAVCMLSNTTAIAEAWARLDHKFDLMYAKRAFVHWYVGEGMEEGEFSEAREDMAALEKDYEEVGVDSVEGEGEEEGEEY
T1 sequence (P02554 whole entry, looked up): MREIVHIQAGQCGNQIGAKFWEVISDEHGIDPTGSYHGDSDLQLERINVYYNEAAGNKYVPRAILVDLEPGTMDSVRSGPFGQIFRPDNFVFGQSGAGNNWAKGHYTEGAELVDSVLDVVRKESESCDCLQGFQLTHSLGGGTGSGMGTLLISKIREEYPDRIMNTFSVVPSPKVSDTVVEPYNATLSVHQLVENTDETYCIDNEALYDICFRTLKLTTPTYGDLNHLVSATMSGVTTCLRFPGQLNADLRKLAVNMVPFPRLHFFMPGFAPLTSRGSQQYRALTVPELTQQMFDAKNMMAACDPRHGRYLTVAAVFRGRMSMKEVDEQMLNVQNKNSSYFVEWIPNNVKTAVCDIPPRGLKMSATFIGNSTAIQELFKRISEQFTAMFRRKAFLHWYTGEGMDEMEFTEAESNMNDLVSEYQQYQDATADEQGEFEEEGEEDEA
Method in brief: (§2)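 Polymerization was tracked by a fluorescent reporter incorporating into microtubules (ex 360/em 420 nm) every 1 min for 1 h. Controls were paclitaxel 3 µM (stabilizer) and CA-4 10 µM (destabilizer).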

A2780 [5] = assay: Antiproliferative activity against cisplatin resistant human A2780 cells assessed as cell viability after 48 hrs by MTT assay; type: functional, cell-based; settings: A2780, 48 h; method in brief: as §1
Tubulin (Sus scrofa) [6] = target: T1, Tubulin (Sus scrofa); assay: Inhibition of porcine brain tubulin polymerization at 50 uM measured for 1 hr by fluorescence assay; method in brief: as §2
A2780 [7] = assay: Cell cycle arrest in human A2780 cells assessed as accumulation at G2/M phase at 100 uM after 24 hrs by propidium iodide staining based flow cytometry (reference value: 12.71%); type: functional
[8] = Cell cycle arrest in human MCF7/MX cells assessed as accumulation at G2/M phase at 100 uM after 72 hrs by propidium iodide staining based flow cytometry (reference value: 5.68%); type: functional
A2780 [9] = assay: Cell cycle arrest in cisplatin resistant human A2780 cells assessed as accumulation at G2/M phase at 100 uM after 24 hrs by propidium iodide staining based flow cytometry (reference value: 19.63%); type: functional
MCF7 [10] = assay: Cell cycle arrest in human MCF7 cells assessed as accumulation at G2/M phase at 100 uM after 72 hrs by propidium iodide staining based flow cytometry (reference value: 6.18%); type: functional
MCF7 [11] = assay: Cell cycle arrest in human MCF7 cells assessed as accumulation at G2/M phase at 3 uM after 72 hrs by propidium iodide staining based flow cytometry (reference value: 6.18%); type: functional
A2780 [12] = assay: Cell cycle arrest in human A2780 cells assessed as accumulation at G2/M phase at 3 uM after 24 hrs by propidium iodide staining based flow cytometry (reference value: 12.71%); type: functional
[13] = Cell cycle arrest in human MCF7/MX cells assessed as accumulation at G2/M phase at 3 uM after 72 hrs by propidium iodide staining based flow cytometry (reference value: 5.68%); type: functional
Tubulin (Sus scrofa) [14] = target: T1, Tubulin (Sus scrofa); settings: 10 uM
A2780 [15] = assay: Cell cycle arrest in cisplatin resistant human A2780 cells assessed as accumulation at G2/M phase at 3 uM after 24 hrs by propidium iodide staining based flow cytometry (reference value: 19.63%); type: functional
MCF7/MX = assay: Induction of apoptosis in human MCF7/MX cells assessed as accumulation at sub G1 phase at 50 uM after 72 hrs by propidium iodide staining based flow cytometry; type: functional, cell-based
Method in brief: (§3)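 2.5×10⁵ cells were seeded in 6-well plates for 24 h, then treated for 72 h alongside a vehicle control (0.05% DMSO). Cells were ethanol-fixed (70%), then incubated 0.5 h at 37 °C with RNase A (1 mg/mL) plus propidium iodide. Flow cytometry (FL2) gave the percentage of cells in the sub-G1 region as the apoptotic fraction.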

A2780 [16] = assay: Cell cycle arrest in human A2780 cells assessed as accumulation at G2/M phase at 50 uM after 24 hrs by propidium iodide staining based flow cytometry (reference value: 12.71%); type: functional
A2780 [17] = assay: Cell cycle arrest in cisplatin resistant human A2780 cells assessed as accumulation at G2/M phase at 50 uM after 24 hrs by propidium iodide staining based flow cytometry (reference value: 19.63%); type: functional
MCF7 [18] = assay: Induction of apoptosis in human MCF7 cells assessed as accumulation at sub G1 phase at 50 uM after 72 hrs by propidium iodide staining based flow cytometry; type: functional, cell-based; method in brief: as §3
MCF7 [19] = assay: Cell cycle arrest in human MCF7 cells assessed as accumulation at G2/M phase at 50 uM after 72 hrs by propidium iodide staining based flow cytometry (reference value: 6.18%); type: functional
[20] = Cell cycle arrest in human MCF7/MX cells assessed as accumulation at G2/M phase at 50 uM after 72 hrs by propidium iodide staining based flow cytometry (reference value: 5.68%); type: functional
A2780 [21] = assay: Induction of apoptosis in human A2780 cells assessed as accumulation at sub G1 phase at 50 uM after 72 hrs by propidium iodide staining based flow cytometry; type: functional, cell-based; method in brief: as §3
A2780 [22] = assay: Induction of apoptosis in cisplatin resistant human A2780 cells assessed as accumulation at sub G1 phase at 50 uM after 72 hrs by propidium iodide staining based flow cytometry; type: functional, cell-based; method in brief: as §3

Row | IC50 (A2780 [1]) [µM] | IC50 (MCF7 [3]) [µM] | IC50 (A2780 [5]) [µM] | Structure (SMILES) | IC50 [2] [µM] | further results
1 | > 100 | > 100 | > 100 | COc1ccc(-c2cc(C(=O)O)c3c(OC)c(OC)c(OC)cc3n2)cc1 | > 100 | inhibition (Tubulin (Sus scrofa) [4]): Active
2 | > 100 | > 100 | > 100 | COc1ccc(-c2cc(C(=O)O)c3c(OC)c(OC)c(OC)cc3n2)cc1OC | > 100 | –
3 | > 100 | > 100 | > 100 | COc1cc(-c2cc(C(=O)O)c3c(OC)c(OC)c(OC)cc3n2)cc(OC)c1OC | > 100 | –
4 | 7.98 | 60.7 | 23.1 | COc1ccc(-c2cc(CO)c3c(OC)c(OC)c(OC)cc3n2)cc1OC | 37.1 | inhibition (Tubulin (Sus scrofa) [6]): Active
5 | 38.7 | 56.3 | > 100 | COc1ccc(-c2cc(C(=O)O)c3c(OC)c(OC)c(OC)cc3n2)cc1O | 98.5 | Activity (A2780 [7]): 62.15%; Activity [8]: 3.74%; Activity (A2780 [9]): 43.12%; inhibition (Tubulin (Sus scrofa) [4]): inactive; Activity (MCF7 [10]): 8%
6 | > 100 | > 100 | > 100 | COc1cc2nc(-c3cccc(O)c3)cc(C(=O)O)c2c(OC)c1OC | > 100 | –
7 | > 100 | > 100 | > 100 | COc1cc(-c2cc(C(=O)O)c3c(OC)c(OC)c(OC)cc3n2)ccc1O | > 100 | inhibition (Tubulin (Sus scrofa) [4]): Active
8 | > 100 | > 100 | > 100 | COc1cc2nc(-c3ccc(O)cc3)cc(C(=O)O)c2c(OC)c1OC | > 100 | –
9 | 8.04 | 16.4 | 28.4 | COc1ccc(-c2cc(CO)c3c(OC)c(OC)c(OC)cc3n2)cc1 | 39.8 | inhibition (Tubulin (Sus scrofa) [6]): Active
10 | 9.19 | 49.7 | 52.2 | COc1cc(-c2cc(CO)c3c(OC)c(OC)c(OC)cc3n2)ccc1O | 53.9 | –
11 | 11.4 | 16.3 | 8.15 | COc1cc(-c2cc(CO)c3c(OC)c(OC)c(OC)cc3n2)cc(OC)c1OC | 14.1 | Activity (MCF7/MX): Active; Activity (A2780 [16]): 79.59%; Activity (A2780 [17]): 62.31%; Activity (MCF7 [18]): Active; Activity (MCF7 [19]): 79.59%; Activity [20]: 44.8%; inhibition (Tubulin (Sus scrofa) [6]): Active; Activity (A2780 [21]): Active; Activity (A2780 [22]): Active
12 | > 100 | > 100 | > 100 | COc1cc2nc(-c3ccc(O)cc3O)cc(C(=O)O)c2c(OC)c1OC | > 100 | inhibition (Tubulin (Sus scrofa) [4]): Active
13 | 29.6 | 59.5 | 43.3 | COc1ccc(-c2cc(CO)c3c(OC)c(OC)c(OC)cc3n2)cc1O | 21.5 | inhibition (Tubulin (Sus scrofa) [6]): Active

Row | Structure (SMILES) | IC50 (A2780 [1]) [µM] | IC50 (MCF7 [3]) [µM] | IC50 (A2780 [5]) [µM] | IC50 [2] [µM] | further results
14 | COc1ccc(/C=C\c2cc(OC)c(OC)c(OC)c2)cc1O [COMBRETASTATIN A4] | 2.84 | 1.23 | 2.95 | 2.97 | Activity (MCF7 [11]): 80.09%; Activity (A2780 [12]): 78.38%; Activity [13]: 43.2%; inhibition (Tubulin (Sus scrofa) [14]): Active; Activity (A2780 [15]): 25.41%
